Results from article PMC6323139 (Bioorganic & medicinal chemistry, 2017).
“Also recorded” adds a separate entry of the source.

Columns and labels:
Type in all cases: biochemical
[1] = target: T1, MIF (Homo sapiens, UniProt P14174); assay: Preincubation assay; conditions: for Reversibility of inhibition: concluded from preincubation and dilution experiments; for Change in IC50 between preincubation times: preincubated with MIF (340 nM) for 2 or 40 min, inhibitor 125–0 μM
T1 sequence (P14174 2-115 limits assumed): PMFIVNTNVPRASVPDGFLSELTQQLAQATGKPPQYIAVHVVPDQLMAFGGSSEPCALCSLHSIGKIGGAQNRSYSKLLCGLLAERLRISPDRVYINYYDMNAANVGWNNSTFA
Method in brief: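 His-tagged MIF (340 nM final, in boric acid pH 6.2) was preincubated 2 or 40 min with test compound (125–0 µM, 1.6-fold series, 5% DMSO). 0.5 mM 4-HPP (equilibrated overnight in ammonium acetate pH 6.0) was added, A306 followed, and IC50 curves made. For dilution, 34 µM MIF plus 125 µM compound was diluted 100-fold into 4-HPP/boric acid, with a DMSO-only control and absorbance tracked.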

[2] = target: T1, MIF; assay: Dilution experiment; conditions: MIF 34 μM with 125 μM inhibitor, diluted 100x in substrate solution
Method in brief: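 Recombinant His-tagged MIF, purified on His-Trap resin, was premixed at 34 µM with 125 µM test compound in 5% DMSO. The mix was diluted 100-fold into boric acid containing 0.5 mM 4-HPP. The 4-HPP stock was made in 50 mM ammonium acetate pH 6.0 and equilibrated overnight at room temperature. Enol-borate absorbance at 306 nm was plotted against time. The control used 5% DMSO without inhibitor.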

[3] = target: T1, MIF; assay: Enzyme kinetic evaluation at increasing 4-HPP concentrations; conditions: concluded from Vmax app. and Khalf app.
Method in brief: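 Initial velocities were taken from the linear slope of absorbance at 306 nm. Conditions were His-tagged recombinant MIF at 340 nM in boric acid pH 6.2, with 4-HPP at 0–2.56 mM (1.25× dilutions) and test compound at 0, 6.25 or 12.5 µM in 5% DMSO. Velocity versus substrate was fitted to an allosteric sigmoidal model, giving Vmax app., Hill slope and Kprime app. Khalf app. was calculated from Kprime and the Hill slope.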

Compound | Reversibility of inhibition [1] | Change in IC50 between preincubation times [1] | MIF enzyme activity after dilution of the enzyme-inhibitor mixture [2] | Mechanism of inhibition (competition with substrate 4-HPP) [3]
CCCCCCCCCCCCN1C(=O)CC2C(=C(N)Oc3ccccc32)C1=O (stereo not drawn) [Compound 10] | reversible inhibitors | No difference in IC50; also recorded: No significant change in IC50 value | activity of MIF could be recovered after dilution; also recorded: Diluting the inhibitor recovered the enzyme activity | no direct competition between the substrate 4-HPP and the inhibitor; also recorded: does not bind in direct competition with the substrate 4-HPP
Cc1ccc2c(c1)OC(N)=C1C(=O)N(CCc3c[nH]c4ccccc34)C(=O)CC12 (stereo not drawn) [Compound 17] | reversible inhibitors | No difference in IC50 |  | 
